Published values gathered from unrelated publications.
Compare with care: the assays were run in different laboratories.
Cell line: A498
Read-out: cell growth or viability

With `COc1ccc(C(=O)/C=C/c2cccc3ccccc23)cc1S(N)(=O)=O` the inhibition was -7% (SRB; 10 µM).
For `S=C([S][Au-][P+](CCCCCC[P+]([Au-][S]C(=S)n1cccn1)(c1ccccc1)c1ccccc1)(c1ccccc1)c1ccccc1)n1cccn1`, the GI50 was 1010 nM.
The GI50 of `COc1cc(-c2ccc(-c3ccc(C(=N)N)nc3)s2)cc(OC)c1OC` is reported as 4910 nM.
The IC50 of `CC(C)C[C@H](NC(=O)[C@H](Cc1ccccc1)NC(=O)c1cnccn1)B(O)O` is reported as 7.7 nM (ATP luminescence).
For `CCC(=O)Nc1cc(Nc2cc(NC3CC3)n3ncc(C#N)c3n2)ccc1C`, the IC50 was 1800 nM (ATP luminescence; 72 h).
For `COc1cccc(Oc2ccccc2NC(=O)CNC(=O)c2cccc3ccccc23)c1`, the GI50 was 115 nM (SRB; 48 h).
With `COc1cc(Nc2nccc(-c3cnn4nc(OC)ccc34)n2)cc(C(F)(F)F)c1` the IC50 was 430 nM (ATP luminescence).
`Cc1cc(C)n(C(=S)[S][Au][PH](CCCCCC[PH]([Au][S]C(=S)n2nc(C)cc2C)(c2ccccc2)c2ccccc2)(c2ccccc2)c2ccccc2)n1` gave a GI50 of 384 nM.
The GI50 of `COc1ccc(C(=O)/C=C/c2ccc3ccccc3c2)cc1S(N)(=O)=O` is reported as 14500 nM (SRB; 48 h).
